Here are results for 4 molecules from article PMC9826503 (Chemmedchem, 2022).

For series [1], the system named is human genomic DNA (gDNA). The experiment in a line: Agarose gel electrophoresis, ethidium bromide displacement from gDNA. In kind it is binding. In a few lines: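 Human genomic DNA (100 ng) was incubated with test compound at 50 or 200 μM for 4 hours at 37 °C, alongside a 2 % (v/v) DMSO control and a cisplatin (200 μM) control. Mixtures with loading dye were run on a 0.8 % (w/v) agarose gel containing ethidium bromide, 45 min at 90 V in 1× TAE (40 mM Tris-acetate, 1 mM EDTA). Bands were imaged, and EtBr staining intensity was compared across lanes.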

Series [2] has as its system calf thymus DNA. Put plainly: Methylene blue DNA competition assay. The class given is binding. Particulars: 50 and 200 μM, 100 ng calf thymus DNA, 15 μg/mL methylene blue. Put shortly: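 Each 100 μL reaction held methylene blue (15 μg/mL), calf thymus DNA (100 ng) and test compound (50 or 200 μM) in MilliQ water, with a 0.05 % (v/v) DMSO vehicle control. Mixtures were incubated 10 minutes at room temperature in the dark. An emission scan was then recorded under fixed excitation. Runs were done in triplicate.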

In series [3] the target is T1, recombinant human topoisomerase I (Homo sapiens, UniProt P11387).
T1 sequence (P11387 1-765): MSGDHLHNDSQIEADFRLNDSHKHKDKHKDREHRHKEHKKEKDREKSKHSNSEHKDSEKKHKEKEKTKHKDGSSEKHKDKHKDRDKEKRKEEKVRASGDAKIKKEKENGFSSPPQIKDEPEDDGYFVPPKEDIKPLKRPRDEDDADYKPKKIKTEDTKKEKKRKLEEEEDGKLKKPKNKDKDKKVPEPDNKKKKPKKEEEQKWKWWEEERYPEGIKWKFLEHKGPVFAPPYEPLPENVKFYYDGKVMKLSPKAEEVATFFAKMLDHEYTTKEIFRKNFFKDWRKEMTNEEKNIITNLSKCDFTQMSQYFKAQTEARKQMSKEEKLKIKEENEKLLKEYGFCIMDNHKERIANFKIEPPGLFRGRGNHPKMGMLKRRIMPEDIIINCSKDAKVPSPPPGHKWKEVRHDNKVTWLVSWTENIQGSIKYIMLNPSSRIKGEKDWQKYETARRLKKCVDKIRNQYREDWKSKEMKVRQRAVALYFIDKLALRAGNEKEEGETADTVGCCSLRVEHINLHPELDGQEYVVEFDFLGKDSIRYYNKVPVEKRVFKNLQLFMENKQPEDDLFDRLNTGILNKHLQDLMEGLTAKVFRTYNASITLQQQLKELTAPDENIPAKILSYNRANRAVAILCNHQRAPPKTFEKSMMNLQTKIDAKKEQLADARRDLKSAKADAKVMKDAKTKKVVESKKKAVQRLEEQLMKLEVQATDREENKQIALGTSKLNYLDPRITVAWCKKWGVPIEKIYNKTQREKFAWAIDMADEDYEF
The experiment in a line: Topoisomerase I inhibition. In kind it is biochemical.

Series [4] has as its target T2, bovine serum albumin (BSA) (Bos taurus, UniProt P02769). The experiment in a line: BSA UV-Vis absorption titration. The class given is binding. Particulars: 280 nm. Put shortly:
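BSA (~20 μM, PBS pH 7.2; concentration set from ε280 = 43824 M−1 cm−1) titrated with test compound (0–~380 μM; stocks in MeOH). Equal compound volumes added to the sample and reference cells; each mixture incubated 2 min. BSA absorbance at 280 nm fitted to a double-reciprocal plot of 1/(A0−A) vs 1/[compound]. kapp taken as the intercept/slope ratio.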

Series [5] has as its target T2, bovine serum albumin (BSA). Put plainly: BSA fluorescence quenching titration, with and without site markers. The class given is binding. Put shortly: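 Emission spectra of BSA recorded at 293 K during titration with increasing test compound. Excitation 280 nm, emission 300–500 nm, slits 5 nm. Intensities corrected for inner filter effect using absorbances at the excitation and emission maxima. KSV from Stern-Volmer fit; kq = KSV/τ0, τ0 10−8 s. Site-marker runs: warfarin (site I) or ibuprofen (site II) added equimolar to BSA (each 5 μM) before titration.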

Series [6] deals with HCC70 triple negative breast cancer cell line. The experiment in a line: Resazurin cytotoxicity assay, HCC70. The class given is cell-based. The settings on record: for IC50: read-out: HCC70 IC50 and SD.
The subject of series [7] is MCF-7 hormone responsive breast cancer cell line. The experiment in a line: Resazurin cytotoxicity assay, MCF-7. In kind it is cell-based. Particulars: for IC50: read-out: MCF-7 IC50 and SD.
The test system of series [8] is non-tumorigenic breast epithelial cell line MCF12A. The experiment in a line: Resazurin cytotoxicity assay, MCF-12A. The class given is cell-based. Particulars: read-out: MCF-12A IC50 and SD.
Series [9] can be described thus: Time-dependent stability studies by UV-Vis spectrophotometry. The class given is physicochemical. Particulars: 10^−5 M, 1 hour intervals for 24 hours. Put shortly:
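Test compound was dissolved at 10−5 M in anhydrous DMSO at room temperature and filtered. UV-Vis spectra were then recorded hourly over 24 hours.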

Series [10] relates to HeLa cervical cancer cell line. Put plainly: Resazurin cytotoxicity assay, HeLa. In kind it is cell-based.
Series [11] concerns cancer cell lines (HeLa, HCC70, MCF-7). The experiment in a line: Resazurin cytotoxicity assay, cancer cell lines as a group. In kind it is cell-based. The settings on record: read-out: IC50 values against the cancer cells. In a few lines:
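HeLa, HCC70 and MCF-7 cells seeded at 5000 cells/well and left to attach overnight (37 °C, 9 % CO2). Treated 96 h with test compound (15.63–500.00 μM), 2 % (v/v) DMSO vehicle, or paclitaxel control (0.16–500 nM). Resazurin then added for 2–4 h; fluorescence read at ex 560/em 590 nm. Done in triplicate; IC50 by non-linear regression.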

[12] abbreviates: Ibuprofen site marker (site II).
[13] abbreviates: No Site marker, KSV=kq τ0, τ0 10^−8 s.
The mark [14] stands for this setting: 96 hours, non-cancerous control.
The mark [15] stands for this setting: (IC50 value in MCF12-A)/(IC50 value in cancer cell line).

Read-outs that look alike come from different tables or passages of the source.

T2 sequence (P02769 25-607): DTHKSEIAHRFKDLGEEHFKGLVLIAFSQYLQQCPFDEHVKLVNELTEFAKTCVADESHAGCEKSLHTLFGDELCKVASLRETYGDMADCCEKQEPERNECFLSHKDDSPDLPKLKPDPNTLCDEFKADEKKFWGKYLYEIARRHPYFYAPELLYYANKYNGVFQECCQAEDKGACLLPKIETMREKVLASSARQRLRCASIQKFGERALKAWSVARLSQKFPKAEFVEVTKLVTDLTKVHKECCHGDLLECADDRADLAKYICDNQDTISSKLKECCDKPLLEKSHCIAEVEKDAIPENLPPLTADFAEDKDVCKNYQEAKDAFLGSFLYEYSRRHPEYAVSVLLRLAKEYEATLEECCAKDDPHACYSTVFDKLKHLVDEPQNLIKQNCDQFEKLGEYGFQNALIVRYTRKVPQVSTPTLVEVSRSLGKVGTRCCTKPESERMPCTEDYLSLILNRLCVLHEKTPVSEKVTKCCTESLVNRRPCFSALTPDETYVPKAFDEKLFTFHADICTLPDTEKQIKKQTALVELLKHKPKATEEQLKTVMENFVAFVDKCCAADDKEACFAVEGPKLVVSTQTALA

Consider “trans‐P‐[RuCl(PPh3)2(pmt)]Cl [Compound 1]”, for which the “Intensity of EtBr stained gDNA band” value in series [1] (higher concentration (200 μM)) is listed as “considerable dose‐dependent reduction in intensity”; in series [1] (lower concentration (50 μM), relative to DMSO control), “decreases in the intensity of the EtBr stained gDNA”. Further, the “Competition with methylene blue for DNA binding (intercalation)” value in [2] is recorded as “competitively bind to the calf thymus DNA in a concentration‐dependent manner”. Also, the “Inhibition of Topo I activity” value in [3] (50 and 200 μM) is given as “inhibited Topo I activity”. Also, in series [4], the “apparent association constant (kapp)” value stood at 90200 M⁻¹. In addition, the “K SV” value in series [5] (setting [12]) came to 1360 M⁻¹; in series [5] (No Site marker) it was 88400 M⁻¹; in [5] (Warfarin site marker (site I)) it was 2090 M⁻¹. The k q in series [5] (setting [12]) amounted to 1.36e+11 M⁻¹ s⁻¹; in series [5] (setting [13]), 8.84e+12 M⁻¹ s⁻¹; in series [5] (Warfarin site marker (site I)), 2.09e+11 M⁻¹ s⁻¹. Also, in [6] (HCC70 versus MCF-7), the “fold less cytotoxic towards HCC70 compared to MCF-7” value is given as “more than 10 fold”. For the same molecule, the half-maximal inhibitory concentration (IC50) in [6] (96 hours) came out at 75.5 µM; in [7] (96 hours), 5.2 µM; in series [8] (setting [14]), 60.1 µM. Also, the “Stability in anhydrous DMSO (UV-Vis spectral changes)” value in series [9] was “noticeable alterations in the electronic spectrum”.

With `CC(=O)O[C@H]1C(=O)[C@@]2(C)[C@H]([C@H](OC(=O)c3ccccc3)[C@]3(O)C[C@H](OC(=O)[C@H](O)[C@@H](NC(=O)c4ccccc4)c4ccccc4)C(C)=C1C3(C)C)[C@]1(OC(C)=O)CO[C@@H]1C[C@@H]2O` [Paclitaxel, paclitaxel, reference compound], the “SI (selectivity index), HeLa” value in [10] (setting [15]) is 5.96. Also, the “SI (selectivity index), HCC70” value in [6] (setting [15]) worked out at 4.12. Besides, the IC50 is 0.00392 ± 0.00103 µM in series [6] (Homo sapiens, HCC70, 96 h); 0.0024 ± 0.00111 µM in series [7] (Homo sapiens, MCF7, 96 h); 0.0162 ± 0.00108 µM in series [8] (Homo sapiens, MCF-12A, 96 h); 0.0024 to 0.00392 µM in [11]. The “SI (selectivity index), MCF-7” value in [7] (setting [15]) is 6.73.

`CC[C@@]1(O)C(=O)OCc2c1cc1n(c2=O)Cc2cc3ccccc3nc2-1` [camptothecin, reference compound]: in [3] (200 μM), the “Inhibition of Topo I activity” value is reported as “failed to inhibit the enzyme”.

Consider “cis‐Cl, trans‐P‐[RuCl2(PPh3)2(btm)] [Compound 3]”, for which the “Intensity of EtBr stained gDNA band” value in series [1] (higher concentration (200 μM)) is on record as “considerable dose‐dependent reduction in intensity”. Besides, the “Competition with methylene blue for DNA binding (intercalation)” value in series [2] is recorded as “no effect on the ability of methylene blue to bind to the DNA”. In addition, the “Inhibition of Topo I activity” value in [3] (50 μM) was “complete inhibition of Topo I”. Further, in series [4], the “apparent association constant (kapp)” value came to 18900 M⁻¹. Further, the results for the “K SV” value in series [5] (setting [12]), in series [5] (No Site marker) and in series [5] (Warfarin site marker (site I)) were 9130 M⁻¹, 69500 M⁻¹ and 1290 M⁻¹, respectively. The k q stood at 9.13e+11 M⁻¹ s⁻¹ in series [5] (setting [12]), 6.95e+12 M⁻¹ s⁻¹ in series [5] (setting [13]) and 1.29e+11 M⁻¹ s⁻¹ in [5] (Warfarin site marker (site I)). Further, the IC50 was 6.29 ± 1.1 µM in [10] (read-out: HeLa IC50 and SD, 96 hours); 8.87 ± 1.12 µM in series [7] (96 hours); 36.5 ± 1.08 µM in [8] (setting [14]). In addition, in series [9], the “Stability in anhydrous DMSO (UV-Vis spectral changes)” value is “blue‐shifted and decreasing MLCT band at 525 nm and an emerging MLCT band at 437 nm”.
